# RORa activator: RORA (human) activation; AID 560; 65,000 compounds, 1.5% hits; CHO-K1 Gal4-RORA LBD luciferase reporter, luminescence; percent increase over mock-subtracted basal signal; activation, % at 10 µM; P35398;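 active = activation above the mean of all tested compounds plus 3 SD, cut at about 49% in these data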;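 also: 0% = DMSO-treated RORA cells and 100% = added signal equal to DMSO minus mock-transfected cells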
# JNK3 inh: JNK3 (human) kinase inhibition; P53779; purified JNK3 kinase activity, HTS; inhibition, % at 8 µM; 60,000 compounds, 0.61% hits; AID 746; in the data active = inhibition above about 17%;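 also: 0% = DMSO and 100% = reference inhibitor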
# Target sequence (P53779 whole entry, looked up): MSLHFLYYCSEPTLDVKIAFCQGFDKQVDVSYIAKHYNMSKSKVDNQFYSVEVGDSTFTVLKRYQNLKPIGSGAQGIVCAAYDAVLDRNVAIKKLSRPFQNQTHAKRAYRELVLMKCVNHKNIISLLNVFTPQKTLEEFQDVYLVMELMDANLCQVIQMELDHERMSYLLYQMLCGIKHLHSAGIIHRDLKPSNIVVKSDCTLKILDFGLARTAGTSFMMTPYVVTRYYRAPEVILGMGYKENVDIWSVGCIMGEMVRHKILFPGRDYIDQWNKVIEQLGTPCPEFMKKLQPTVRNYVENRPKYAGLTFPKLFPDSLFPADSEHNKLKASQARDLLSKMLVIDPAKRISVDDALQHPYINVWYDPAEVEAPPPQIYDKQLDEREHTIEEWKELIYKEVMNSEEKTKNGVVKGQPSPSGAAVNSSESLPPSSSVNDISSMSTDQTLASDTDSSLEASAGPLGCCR
# SF1 activator: SF-1 (human) activation; Q13285; activation, % at 10 µM; CHO-K1 Gal4-SF-1 LBD luciferase reporter; % increase over DMSO SF-1-specific signal; 65,000 compounds, 1.9% hits;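 active = activation above the mean activation of all tested compounds plus 3 SD, cut at about 50% in these data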
#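 Assay system – CHO-K1 cells with Gal4–hSF-1 LBD chimera plus Gal4-driven luciferase · Quantity – 4,000 cells per well · Times – compound added 1 h post-seeding, 20 h exposure at 37 °C, 5% CO2 · Measured by – luciferase light emission · Benchmarks – DMSO and mock-transfected background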
# Candida biofilm: kills Candida albicans biofilms. C. albicans biofilm + clotrimazole, Alamar Blue. inhibition, % at 6 µM. 85,000 compounds, 0.14% hits. AID 834;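 active = inhibition above 20%; inactive = inhibition below 20%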;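 also: preformed 24 hr biofilms exposed to compound for 48 hr; 0% = biofilm without compound and 100% = blank killed by clotrimazole plus chlorhexidine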
# Numbers without * were called inactive; . = no result shown. A selection: hits, their analogues and other compounds. The true share with any hit is near 2.3%.
SMILES,RORa activator,JNK3 inh,SF1 activator,Candida biofilm
CC1(C)CC(=O)C2=C(C1)Nc1ccccc1N=C2,42,0,58*,-1
COC(=O)c1ccccc1NC(=O)COC(=O)c1ccco1,-33,21*,-17,.
CCOC(=O)c1sc(-c2ccc(OC)cc2)cc1N,44,1,62*,6
O=C(NC1CCCC1)c1cccnc1N1CCCCCC1,-32,34*,-3,4
O=C(Nc1ccc(Cl)cc1)N(C1=NCCC1)c1ccc(OC(F)F)cc1,.,.,.,4
CCOC(=O)c1[nH]c2ccc(OC)cc2c1C,28,11,59*,.
c1ccc(-c2cc(N3CCCCC3)ncn2)cc1,34,7,56*,4
CC(=O)c1cccc(NC(=O)c2onc(C)c2Cl)c1,.,.,.,17
COC(=O)c1ccc(-c2nc3ccc(C)cc3o2)cc1,68*,-4,46,6
CCN(CC)c1ccc(C(=O)Nc2cccc(F)c2)cc1,42,-5,54*,0
Cc1nc2ccc(NC(=O)c3ccc(Cl)s3)cc2s1,80*,7,76*,1
c1ccc(-c2csc(N3CCCCCC3)n2)cc1,7,-1,8,-2
O=C(c1cccs1)N1CCn2c1nc1ccccc12,37,1,53*,6
COc1ccc(-c2nnc(SCc3ccccc3F)o2)cc1,.,.,.,-5
CC(C)(C)c1ccc(-c2conc2N)cc1,23,1,52*,-2
Nn1cnnc1SCC(=O)Nc1ccc(C2CCCCC2)cc1,40,5,54*,6
Cc1cc(C#N)c(C)n1-c1cc(S(=O)(=O)N2CCOCC2)ccc1N1CCCC1,.,.,.,7
CCOC(=O)c1c(C)[nH]c(C)c1C(=O)CSc1nnc(-c2ccc(OC(F)F)cc2)o1,.,.,.,4
O=C(Nc1ccccc1C(=O)O)c1ccc2ccccc2n1,45,9,80*,12
Cc1[nH]nc(N=CC2=C(O)CC(C)(C)CC2=O)c1-c1ccc(Cl)cc1,83*,2,31,0
Cc1nc(-c2ccccc2O)n(-c2ccccc2)n1,.,.,.,4
CCC(CCC(=O)Nc1ccc(S(N)(=O)=O)cc1)C(=O)O (stereo not given),.,.,.,3
Cc1nn(C(C)C(=O)O)c(=O)c2c1sc1ccccc12 (stereo not given),-6,21*,2,8
Cc1cc(C(=O)Nc2nc3ccc(S(C)(=O)=O)cc3s2)c(C)o1,89*,-3,50*,5
O=C(CSc1nnc2sc3ccccc3n12)c1ccco1,18,3,14,8
SMILES,RORa activator,JNK3 inh,SF1 activator,Candida biofilm
COc1ccc2nc(NC(=O)Cc3ccc(OC)c(S(=O)(=O)N4CCOCC4)c3)sc2c1,33,29*,36,6
COc1ccc(-n2ncc3c(NCc4ccccn4)ncnc32)cc1,36,-4,56*,3
Clc1ccc(Cn2ncc3c(NCc4ccco4)ncnc32)c(Cl)c1,46,1,62*,5
CCCC(=O)Nc1nc2ccc(OC)cc2s1,56*,7,54*,1
O=C(Nc1cccnc1)c1ccc(S(=O)(=O)N2CCCCCC2)cc1,.,.,.,3
N#CCCC12CCCCC1=Nc1ccccc12 (stereo not given),-16,19*,-2,6
COC(=O)c1c(-c2ccccc2)csc1NC(=O)c1ccco1,96*,8,40,0
CC(=O)c1c(C(C)=O)c(C)n(-c2ccc(N)c(C)c2)c1C,.,.,.,6
O=C(c1ccc2c(c1)OCO2)N1CCCc2ccccc21,4,2,-2,1
Cc1onc(-c2ccccc2)c1C(=O)Nc1sc2c(c1C#N)CCC2,16,-4,24,4
O=C(NCCSCc1ccccc1)c1ccc(C2SCC(=O)N2Cc2ccccc2)cc1 (stereo not given),.,.,.,4
c1ccc(-c2cnnc(N3CCCCC3)n2)cc1,58*,.,14,8
COc1ccccc1-n1cnc2cc(NCc3cccs3)ccc21,.,.,.,2
CCOC(=O)CSc1nnc(SCCN2C(=O)c3ccccc3C2=O)s1,.,.,.,5
CCCn1c(SCC(=O)c2cc(C)c(C)cc2C)n[nH]c1=O,.,.,.,1
CCOC(=O)N1CCC(NC(=O)c2ccc3c(c2)sc2nc(-c4ccccc4)cn23)CC1,53*,13,22,.
C[n+]1cc[nH]c1SCC(=O)c1ccccc1,.,.,.,-2
Cc1nn(Cc2ccccc2)c2c1C(c1cccc(Cl)c1)C(C#N)=C(N)O2 (stereo not given),.,.,.,4
COc1cccc(CN(CC(=O)NC2CCCC2)C(=O)Cn2nnc(-c3cccs3)n2)c1,.,.,.,7
CCOC(=O)N1CCC(NC(=O)c2ccc3c(c2)sc2nc(-c4cccc(OC)c4)cn23)CC1,2,-1,24,6
NNC(=O)COc1cccc2cccnc12,.,.,.,3
Clc1cc(Cl)c(OCc2nc(-c3ccccn3)no2)cc1Cl,52*,0,34,6
CCOc1ccc2nc(NC(=O)c3cnccn3)sc2c1,86*,1,19,1
O=C(/C=C/Nc1cccc(O)c1)c1ccccc1,12,4,57*,0
c1ccc(-c2nc3ccccc3s2)nc1,34,0,60*,5
SMILES,RORa activator,JNK3 inh,SF1 activator,Candida biofilm
CC(C(=O)Nc1ccccc1-c1ccccc1)N1CCN(C(=O)c2ccco2)CC1 (stereo not given),-17,1,-18,.
Brc1ccc(-c2cn3cccnc3n2)cc1,53*,3,38,6
CCOC(=O)c1snc(C(=O)NC2CCCCC2)c1N,57*,-2,106*,3
Cc1ccc2nc(-c3cccnc3)oc2c1,50*,6,33,12
CC(=O)Nc1ccc2ccccc2c1,.,.,.,6
O=C(CN1C(=O)NC2(CCCCCC2)C1=O)c1ccc2c(c1)OCCO2,25,2,89*,-4
O=C1N(CCCCN2C(=O)C3(OCCO3)c3ccccc32)c2ccccc2C12OCCO2,3,-6,4,4
COc1cc(C2NC(=O)NC(C)=C2C(=O)OC(C)(C)C)ccc1OCC(=O)O (stereo not given),-16,-8,-2,6
Oc1ccccc1C1=Nc2nc3ccccc3n2C(c2ccccc2)C1 (stereo not given),81*,5,42,4
O=C(Nc1ccc2oc(-c3ccccc3F)nc2c1)c1ccc2c(c1)OCCO2,61*,-5,31,.
C=CCSc1n[nH]c(-c2ccc(OCCC)cc2)n1,62*,2,55*,9
O=C(Nc1nc(-c2nc3ccccc3s2)cs1)C1COc2ccccc2O1 (stereo not given),13,-1,55*,3
COc1ccc(Cc2nc(-c3ccccn3)no2)cc1,.,.,.,2
COc1cc(C(=O)N2CCN(c3ccc(C)cc3C)CC2)cc(OC)c1OC,64*,-7,12,12
Cn1c(SCC(=O)c2ccccc2)nnc1-c1cnccn1,30,1,61*,-2
Cc1nnc2sc(-c3cc4ccccc4o3)nn12,57*,3,34,8

# Screening results (PubChem BioAssay)
